# Screening results as filed in PubChem.
# PRMT1 inh – PRMT1 (human) inhibition, primary screen. Q99873. recombinant PRMT1, activity-based probe fluorescence polarization. inhibition, % at 2.79 µM. 1.3% of 370,000 active. AID 652257;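 active = inhibition above about 21% made by adding two undisclosed values, limit read from the data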
# Target sequence (Q99873 whole entry, looked up): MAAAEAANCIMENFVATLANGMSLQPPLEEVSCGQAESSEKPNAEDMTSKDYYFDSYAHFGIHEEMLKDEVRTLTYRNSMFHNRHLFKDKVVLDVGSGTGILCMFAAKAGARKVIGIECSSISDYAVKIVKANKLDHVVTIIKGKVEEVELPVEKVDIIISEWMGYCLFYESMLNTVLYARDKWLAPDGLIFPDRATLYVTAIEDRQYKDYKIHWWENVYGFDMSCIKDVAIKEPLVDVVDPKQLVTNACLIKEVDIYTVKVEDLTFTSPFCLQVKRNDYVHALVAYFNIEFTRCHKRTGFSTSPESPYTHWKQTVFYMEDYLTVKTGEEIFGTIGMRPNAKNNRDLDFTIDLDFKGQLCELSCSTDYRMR
# SIAE inh – human SIAE inhibition, primary screen; Q9HAT2; SIAE FP-Rh probe binding, fluorescence polarization; inhibition, % at 9.66 µM; 0.69% of 370,000 active;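 active = inhibition above a cutoff: mean of compounds within the control limits plus 3 SD of those, cut at about 17% in these data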
# RBBP9 inhibitor – blocks human serine hydrolase RBBP9 | recombinant RBBP9, FP-Rh probe fluorescence polarization | inhibition, % at 7.94 µM | 0.2% of 220,000 active | AID 1515;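 active = inhibition above the campaign mean of all tested compounds plus 3 SD, cut at about 14% in these data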
#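 System: RBBP9 protein | Quantity: 2.5 µM RBBP9 dispensing solution, before mixing | Reagent: FP-Rh probe, 375 nM dispensing solution | Timing: Enzyme-compound preincubation 30 min, then probe labeling 45 min, 25 °C | Measured by: Fluorescence polarization | Read-out: % inhibition | Replication: One well per compound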
# GSTO1 counter – counter-screen for RBBP9 inhibitors: inhibitors of human GSTO1; recombinant GSTO1, activity-based probe fluorescence polarization; inhibition, % at 5.96 µM; P78417; 1.1% of 300,000 active;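 active = inhibition above the campaign mean inhibition plus 3 SD, cut at about 35% in these data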
# Target sequence (P78417 whole entry, looked up): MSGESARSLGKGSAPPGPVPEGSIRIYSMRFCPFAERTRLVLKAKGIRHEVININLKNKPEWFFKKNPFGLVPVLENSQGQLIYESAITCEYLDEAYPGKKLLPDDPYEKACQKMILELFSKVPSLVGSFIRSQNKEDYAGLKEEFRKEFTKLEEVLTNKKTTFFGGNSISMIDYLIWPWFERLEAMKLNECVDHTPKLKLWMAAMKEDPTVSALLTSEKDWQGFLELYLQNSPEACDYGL
# PAD4 FP inh – inhibitors of human PAD4; recombinant PAD4, RCA probe fluorescence polarization; inhibition, % at 6.36 µM; 0.41% of 330,000 active; AID 485272;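 active = percent inhibition above a cutoff equal to the mean of all tested compounds plus 3 SD, cut at about 15% in these data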
# PAD4 FP conf – PAD4 (human) inhibition, confirmed; shares compounds with PAD4 FP inh; recombinant PAD4, RCA probe fluorescence polarization; inhibition, % at 6.36 µM; 28% of 1,200 active; AID 488796;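 active = mean inhibition across replicates above the hit cutoff set by the earlier primary screen, cut at about 15% in these data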;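 note: inhibitors block active-site labeling by the probe so polarization falls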
# A number is an active result; - = inactive; . = no result given. The list is not random: actives were taken first. Their share in the collection is about 2.7%.
SMILES,PRMT1 inh,SIAE inh,RBBP9 inhibitor,GSTO1 counter,PAD4 FP inh,PAD4 FP conf
COc1ccc2ccccc2c1/C=N/Nc1cccc(C(=O)O)c1,-,-,.,-,21,-
Cc1cc(SC#N)cc(C)c1NC(=O)CCl,-,-,-,66,25,-
Cc1ccc2c(c1)N(C(=O)c1ccco1)C(C)(C)c1ssc(=S)c1-2,-,-,-,-,16,24
CCN(c1ccccc1)c1cc2ccccc2c(=O)[nH]1,-,-,.,-,16,-
Cn1c(CCN2CCN(c3ccccn3)CC2)nc2cc(NS(=O)(=O)c3ccc(Cl)cc3)ccc21,-,-,.,-,-,.
N#Cc1nc(N2CCCCC2)nc(N2CCOCC2)n1,-,-,-,-,19,24
CCN(Cc1ccc2c(c1)OCCO2)C(=O)CSc1nc(C)nc2sc(C)c(C)c12,-,-,.,.,79,-
Cc1ccc(C)c(-n2nnnc2Sc2nnnn2-c2ccccc2)c1,-,-,-,-,18,25
Oc1cc(NCc2ccc(Cl)cc2)cc2cccnc12,-,-,.,.,-,.
COc1ccc(NC(=O)Nc2c[nH]c(=O)[nH]c2=O)cc1,-,-,.,-,15,-
O=C(Oc1cccc(-c2cnc3ccccc3n2)c1)c1ccco1,-,-,-,-,24,19
Brc1ccc(-c2nc(-c3ccncc3)no2)o1,-,-,-,-,15,-
O=C(O)c1[nH]c2ccccc2c1-c1ccccc1,-,-,-,-,104,-
CS(=O)(=O)c1ccccc1-c1nnc(NC(=O)c2ccc3ncsc3c2)o1,28,-,.,-,22,-
O=C(COc1nsnc1N1CCOCC1)N/N=C/c1ccccc1O,-,-,-,-,-,.
COc1ccc(C2CC(=O)N3CN(Cc4ccco4)CSC3=C2C#N)cc1 (centres undefined),-,-,-,-,-,.
N#CCN(CC#N)C(=O)C1c2ccccc2Oc2ccccc21,-,-,.,-,56,-
O=C(N[C@@H](Cc1ccccc1)C(=O)O)c1ccc(C(F)(F)F)cc1,-,-,-,-,-,.
COC(=O)c1ccc(Sc2ccc(C)cc2)c(N)c1,-,-,-,-,-,.
CC(=O)N1CCN(c2ccc(NCc3cccs3)cc2)CC1,-,-,-,-,17,-
COc1ccc(-c2[nH]c(-c3ccc(Cl)cc3)nc2SCC(=O)Nc2nccs2)cc1,-,-,-,-,-,.
Cc1noc(C)c1S(=O)(=O)NCc1ccc2c(c1)OCO2,-,-,.,-,25,-
O=C(NCCCN1CCN(c2cccc(Cl)c2)CC1)c1nc(-c2ccncc2)no1,-,-,-,-,-,.
NNC(=O)c1snnc1-c1ccccc1,-,-,-,-,40,-
Cc1ccc(NC(=O)CSc2nnc(CSc3nc(C)cc(C)n3)n2Cc2ccco2)c(C)c1,-,-,-,-,-,.
SMILES,PRMT1 inh,SIAE inh,RBBP9 inhibitor,GSTO1 counter,PAD4 FP inh,PAD4 FP conf
CC1(C)Cc2c(c(-c3ccco3)[nH]c(=O)c2C#N)CS1,74,-,-,-,26,-
O=[N+]([O-])c1ccc(N=Nc2ccc(O)cc2O)cc1,-,-,-,-,-,.
Clc1ccc2c(NNc3ccccc3Cl)ccnc2c1,-,-,-,-,-,.
COC(C[C@H]1O[C@@H]1[C@H](O)COCc1ccccc1)OC,-,-,.,.,-,.
c1ccc2oc(C3=NNC(=NC4CC4)SC3)cc2c1,36,-,-,-,21,-
COc1ccc(C(=O)CSc2cc(C)nc3nc(C)nn23)cc1OC,-,-,-,-,28,26
NC(=O)COC(=O)C1c2ccccc2Oc2ccccc21,-,-,.,-,-,.
O=C1c2ccccc2C(=O)C12OC2c1ccc(Cl)cc1Cl (centres undefined),-,-,-,-,36,40
Cc1c(Nc2cc(=O)oc3ccccc23)c(=O)n(-c2ccccc2)n1C,-,-,-,-,-,.
COc1cc(C#N)c(N=C(SCC#N)N2CCOCC2)cc1OC,-,-,-,-,25,28
Cc1sc2ncnc(Sc3nnnn3-c3ccccc3)c2c1C,-,-,-,-,28,17
O=C(CN=C1NS(=O)(=O)c2ccccc21)OCC(=O)c1cc(F)ccc1F,-,-,-,-,-,.
CC[C@@]1(O)C(=O)OCc2c1cc1n(c2=O)Cc2cc3c(N)cccc3nc2-1,-,-,.,-,-,.
O=C(NC(Cc1ccccc1)C(=O)O)/C(=C/c1ccccc1)NC(=O)c1ccc(Br)o1 (centres undefined),-,-,.,-,-,.
CCOc1ccc(N2C(=O)CC(Sc3ccccc3C(=O)O)C2=O)c([N+](=O)[O-])c1 (centres undefined),68,-,-,-,26,-
CC(C)(C)c1csc(NNC(=O)c2ccc(Cl)cc2)n1,-,-,-,-,-,.
CC1CCCC(NC(=O)COC(=O)c2cccs2)C1C (centres undefined),-,-,.,.,-,.
O=Cc1cccc(Oc2ncccn2)c1,-,-,-,-,-,.
Clc1ccc(-n2nnnc2Sc2ncnc3sccc23)cc1,-,-,-,-,21,21
CCc1ccc(S(=O)(=O)/N=C2\C=C(NS(=O)(=O)c3ccccc3)C(=O)c3ccccc32)cc1,-,-,.,.,.,.
COc1ccc(S(=O)(=O)N2CCC3CC2c2cc(N4CCOCC4)ccc23)cc1 (centres undefined),-,-,.,.,.,.
CC(=O)NCCc1ccc(C(=O)COC(=O)c2cccn2C)cc1,-,-,.,.,-,.
COc1ccc(C(=O)Nc2nc3ccccc3s2)c(OC)c1,-,-,.,-,22,55
O=C(O)/C=C/c1ccc([N+](=O)[O-])o1,-,-,-,-,-,.
CN1CCc2c(sc3c2C(=O)NC(c2ccc(-c4ccc(Cl)cc4)o2)N3)C1 (centres undefined),-,-,-,-,-,.
SMILES,PRMT1 inh,SIAE inh,RBBP9 inhibitor,GSTO1 counter,PAD4 FP inh,PAD4 FP conf
CCOC(=O)c1c(C)sc2c1N(C(=O)CCl)c1cc(Cl)ccc1S2,-,-,-,-,19,43
N#CC1=C(N)Oc2n[nH]c(-c3cccs3)c2C1c1ccsc1 (centres undefined),-,-,-,-,17,-
O=C1N/C(=N\c2ccccn2)SC1Cc1ccccc1Cl (centres undefined),-,-,-,-,-,.
Cc1c(O)c(S(=O)(=O)c2ccccc2)c(=O)n(-c2ccccc2)c1-c1ccccc1,-,-,-,-,-,.
Cc1cc(=O)oc2cc(NC(=O)c3cccc(S(C)(=O)=O)c3)ccc12,-,-,.,-,19,20
CC(C)(C)S(=O)N1Cc2cc(=O)n(Cc3ccccc3)c(CCO)c2[C@H]1CCO (some centres undefined),-,-,.,.,.,.
CCCCN1C(=O)Nc2ccccc2S1=O (centres undefined),-,-,-,-,16,-
CCNC(=S)NNC(=O)c1csc(C)c1,-,-,-,-,93,-
Cc1ccc(NC(=O)c2sc(N)nc2-c2ccc([N+](=O)[O-])cc2)cc1C,-,-,-,-,-,.
CCSc1nnnn1-c1ccccc1,-,-,-,-,-,.
